Diaph act CS: activates diaphorase or chemically reduces, flagging diaphorase assay artifacts; 0.005% of 190,000 active; AID 1229; activation factor at 20 µM; Diaphorase/resazurin coupled assay, resorufin fluorescence, 16 min; stronger effect = higher value; 1 = vehicle wells, 0 = NADH-free wells;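 active means diaphorase activity raised at least twofold by the compound at 20 µM; inactive means activation factor below 2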
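Assay system: bacterial diaphorase enzyme (C. kluyveri) / Input: enzyme 0.07 U/mL final / Medium: 50 mM HEPES pH 7.4 with 4.542 mM MgCl2, 0.005% Tween 20 / Doses: single compound dose of 20 µM, 1% DMSO final / Incubation: 16 min enzyme reaction, ambient temperature / Signal: fluorescence, excitation 544 nm and emission 590 nm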
WT yeast gro inh: growth inhibition of WT yeast, mitochondrial fusion screen; mitochondrial fusion phenotypic screen, WT strain; inhibition, % at 10 µM; 2.1% of 190,000 active; AID 1362; in the data active means inhibition above about 58%; tested in S. cerevisiae
Diaphorase inh: counter-screen for diaphorase-based assays: diaphorase inhibitors and chemical oxidizers; diaphorase resazurin-to-resorufin fluorescence, NADH, 16 min; bacterial (C. kluyveri) enzyme, not human; AID 1217; 0.69% of 190,000 active; inhibition, % at 20 µM;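 active means primary screen inhibition at 20 µM above a set limit, cut at about 50% in these data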;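 further: plate controls were DMSO with full reaction for no effect and wells lacking NADH for full effect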
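Test system: Clostridium kluyveri diaphorase enzyme / Quantity: diaphorase at 0.14 U/mL in enzyme working solution / Incubation: 16-min room-temperature incubation before reading / Benchmarks: NADH-free wells as positive control, DMSO-only neutral wells / Signal: resorufin fluorescence 544/590 nm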
L major viab: inhibitors of Leishmania major promastigote growth. Leishmania major promastigotes, resazurin fluorescence viability. AID 1063. inhibition, % at 10 µM. 9% of 200,000 active;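 further: promastigotes grown with compound for 44 hours at 28 °C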
G6PDH CS: inhibits Leuconostoc G6PDH, flagging false hits in G6PDH-based assays; inhibition, % at 5 µM; 0.12% of 200,000 active; Purified L. mesenteroides G6PDH, diaphorase/resazurin coupled fluorescence, 45 min
L major 1uM: blocks Leishmania major promastigote growth at 1 uM, repeat screen; shares compounds with L major viab; AID 1258; L. major promastigote growth, resazurin fluorescence, 48 h; inhibition, % at 1 µM; 13% of 1,100 active;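 active means inhibition above about 50% in both repeat tests, limit read from the data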
Active calls of the source: *. Rows were chosen to be rich in hits. Some 11% of all compounds tested hit in one or more screens of this group. Unless noted, no stated cut-off is given here; in the data, active means inhibition above about 50%; inactive means the rest.

For Cc1ccc(S(=O)(=O)/N=C(\CCl)N2CCOCC2)cc1 the results were Diaph act CS 1, WT yeast gro inh -8, Diaphorase inh 3, L major viab 87*, G6PDH CS 16 and L major 1uM 49.
For Cc1nc2ccc(Cl)cc2c(-c2ccccc2)c1CC(=O)O the results were Diaph act CS 1, WT yeast gro inh -22, Diaphorase inh 2, L major viab 54*, G6PDH CS -8 and L major 1uM -21.
COc1cc2nc(CCc3ccccc3)oc(=O)c2cc1OC was read as Diaph act CS 0.8, WT yeast gro inh 2, Diaphorase inh 16, L major viab -4 and G6PDH CS 4.
`Cc1noc(/C=C/c2ccco2)c1S(=O)(=O)N1CCC(C(=O)NCc2ccco2)CC1` gave Diaph act CS 0.8, WT yeast gro inh -3, Diaphorase inh 19, L major viab 77*, G6PDH CS 5 and L major 1uM -15.
Cc1nn(-c2ccccc2)c(N)c1Sc1cccc([N+](=O)[O-])c1 was read as Diaph act CS 0.8, WT yeast gro inh -3, Diaphorase inh 22, L major viab 52*, G6PDH CS -5 and L major 1uM 14.
For CC(C)Cc1nc2ccccc2n1CCc1ccccc1 the results were Diaph act CS 0.9, WT yeast gro inh 24, Diaphorase inh 12, L major viab 56*, G6PDH CS 4 and L major 1uM 7.
O=c1[nH]c2cc3c(cc2cc1CN(Cc1ccco1)C(=S)NCCCN1CCOCC1)OCCO3 was read as Diaph act CS 0.8, WT yeast gro inh 1, Diaphorase inh 20, L major viab -1 and G6PDH CS 14.
NC(=O)C1(N2CCCCC2)CCN(S(=O)(=O)c2cc(Cl)ccc2Cl)CC1 was read as Diaph act CS 0.9, WT yeast gro inh 3, Diaphorase inh 15, L major viab -7 and G6PDH CS 4.
CCOc1ccc(C2=Nc3ccccc3C(c3ccc(N4CCOCC4)cc3)=NN2)cc1 was read as Diaph act CS 0.6, WT yeast gro inh -10, Diaphorase inh 41, L major viab 63*, G6PDH CS 9 and L major 1uM -2.
O=[N+]([O-])c1ccccc1/C=N/n1c(-c2cccnc2)n[nH]c1=S was read as Diaph act CS 0.6, WT yeast gro inh -15, Diaphorase inh 41, L major viab 8 and G6PDH CS -3.
For CC1=CC(C)C2(COC(c3ccc[n+](C)c3)OC2)C(C)C1 (centres undefined) the results were Diaph act CS 1.3, WT yeast gro inh 5, Diaphorase inh -32, L major viab 100*, G6PDH CS 16 and L major 1uM -1.
For CCCc1nc2ccc(NC(=O)c3cccs3)cc2c(=O)n1Cc1ccc(Cl)cc1 the results were Diaph act CS 0.9, WT yeast gro inh -1, Diaphorase inh 11, L major viab 72*, G6PDH CS -11 and L major 1uM -7.
Screening CCOC(=O)/C(=C/c1c(C)n(C)c2ccc([N+](=O)[O-])cc12)C(C)=O returned Diaph act CS 1, WT yeast gro inh -10, Diaphorase inh 4, L major viab 83*, G6PDH CS 12 and L major 1uM 22.
Screening CC(=O)OC1C(N2CCCCC2)c2c(ccc(/C=C/C(=O)N3CCCCC3)c2O)OC1(C)C (centres undefined) returned Diaph act CS 0.8, WT yeast gro inh -9, Diaphorase inh 15, L major viab 73*, G6PDH CS 16 and L major 1uM -22.
`Cc1cc(C(C)(C)C)cc(C)c1Cn1c2[n+](c3ccc(C(F)(F)F)cc31)CCCCC2` gave Diaph act CS 1.2, WT yeast gro inh 25, Diaphorase inh -15, L major viab 100*, G6PDH CS -2 and L major 1uM 37.
CC(C)(C)c1ccc(OC(=O)Cn2c(C(F)(F)F)nc3ccccc32)cc1 was read as Diaph act CS 1.1, WT yeast gro inh -4, Diaphorase inh -8, L major viab -3 and G6PDH CS 9.
`COC(=O)c1cc2sccc2n1CC(=O)N(C)c1ccccc1` gave Diaph act CS 0.8, WT yeast gro inh -21, Diaphorase inh 24, L major viab -5 and G6PDH CS 11.
Cc1cc(=O)oc2cc(OCC(=O)OCC(=O)N3CCC(C)CC3)ccc12 was read as Diaph act CS 0.9, WT yeast gro inh 20, Diaphorase inh 13, L major viab -2 and G6PDH CS -2.
For Cc1ccc(O)c(NC(=O)C2CC(c3c(F)cccc3Cl)=NO2)c1 (centres undefined) the results were Diaph act CS 0.9, WT yeast gro inh 7, Diaphorase inh 10, L major viab -5 and G6PDH CS 1.
For Cc1ccccc1N1C(=O)N(c2cccc(C(F)(F)F)c2)C2CS(=O)(=O)CC21 (centres undefined) the results were Diaph act CS 0.8, WT yeast gro inh 16, Diaphorase inh 16, L major viab 6 and G6PDH CS 7.
`COc1cc(CNCC(C)C)cc(Br)c1OCC(=O)Nc1ccccc1` gave Diaph act CS 0.9, WT yeast gro inh 6, Diaphorase inh 9, L major viab 100*, G6PDH CS 1 and L major 1uM 45.
c1ccc(C(Cc2nc(-c3ccncc3)no2)c2ccccc2)cc1 was read as Diaph act CS 0.9, WT yeast gro inh -6, Diaphorase inh 10, L major viab 70*, G6PDH CS -15 and L major 1uM 11.
Screening O=C(Nc1ccccc1)NC1CCCc2ccccc21 (centres undefined) returned Diaph act CS 0.9, WT yeast gro inh 9, Diaphorase inh 15, L major viab 8 and G6PDH CS 3.
Screening Cc1ccccc1OCCNC(=O)CSc1ccc(C(F)(F)F)cc1[N+](=O)[O-] returned Diaph act CS 0.8, WT yeast gro inh 0, Diaphorase inh 19, L major viab -3 and G6PDH CS 8.
Cc1cccc(-c2cc3c(N=O)c4ccccc4c-3n[nH]2)c1 was read as Diaph act CS 0.9, WT yeast gro inh 28, Diaphorase inh 5, L major viab 64*, G6PDH CS 3 and L major 1uM 53*.
Screening C=CCn1cccc(/C=C/C(=O)c2ccc(C(C)(C)C)cc2)c1=S returned Diaph act CS 0.9, WT yeast gro inh 50, Diaphorase inh 6, L major viab 100*, G6PDH CS -5 and L major 1uM 66*.
Cc1nn(C)c(C)c1S(=O)(=O)N1CCCC(C(=O)NCC2COc3ccccc3O2)C1 (centres undefined) was read as Diaph act CS 0.9, WT yeast gro inh -14, Diaphorase inh 9, L major viab -1 and G6PDH CS 1.
CCOC(=O)c1cnc2ccc(C(=O)OC)cc2c1Nc1ccc(C(=O)O)cc1 was read as Diaph act CS 0.8, WT yeast gro inh -3, Diaphorase inh 16, L major viab 11 and G6PDH CS 7.
